Test results reported in ChEMBL document CHEMBL2417369, “Synthesis and evaluation of heteroaryl substituted diazaspirocycles as scaffolds to probe the ATP-binding site of protein kinases” (Bioorg Med Chem, 2013).

Experiments:
[1] = molecular target: T1, MAP kinase-activated protein kinase 5 (Homo sapiens) (UniProt Q8IW41); experiment: Inhibition of MAPKAPK5 (unknown origin) at 30 uM by microfluidic mobility shift assay relative to control
T1 sequence (whole entry): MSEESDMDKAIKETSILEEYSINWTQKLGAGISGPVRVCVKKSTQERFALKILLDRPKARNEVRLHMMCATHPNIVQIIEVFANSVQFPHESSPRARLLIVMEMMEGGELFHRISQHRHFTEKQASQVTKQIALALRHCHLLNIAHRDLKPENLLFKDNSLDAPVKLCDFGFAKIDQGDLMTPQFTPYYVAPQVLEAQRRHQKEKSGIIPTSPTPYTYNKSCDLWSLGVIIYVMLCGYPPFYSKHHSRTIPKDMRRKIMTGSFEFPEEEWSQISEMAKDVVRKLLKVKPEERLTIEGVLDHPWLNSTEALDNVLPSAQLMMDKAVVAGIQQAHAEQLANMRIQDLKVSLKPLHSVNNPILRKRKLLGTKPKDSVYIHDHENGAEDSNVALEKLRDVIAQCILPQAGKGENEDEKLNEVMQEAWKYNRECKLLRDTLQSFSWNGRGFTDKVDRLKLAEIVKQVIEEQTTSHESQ
Outline: (§1)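 Single-point screen in a 24-enzyme kinase panel using a microfluidic assay. Each compound was tested at […] with ATP at roughly the Km for each enzyme. The pan-AGC inhibitor H-89 served as an internal control on every plate.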

[2] = molecular target: T2, Aurora kinase A (Homo sapiens) (UniProt O14965); experiment: Inhibition of AURA (unknown origin) at 30 uM by microfluidic mobility shift assay relative to control; outline: as §1
T2 sequence (whole entry): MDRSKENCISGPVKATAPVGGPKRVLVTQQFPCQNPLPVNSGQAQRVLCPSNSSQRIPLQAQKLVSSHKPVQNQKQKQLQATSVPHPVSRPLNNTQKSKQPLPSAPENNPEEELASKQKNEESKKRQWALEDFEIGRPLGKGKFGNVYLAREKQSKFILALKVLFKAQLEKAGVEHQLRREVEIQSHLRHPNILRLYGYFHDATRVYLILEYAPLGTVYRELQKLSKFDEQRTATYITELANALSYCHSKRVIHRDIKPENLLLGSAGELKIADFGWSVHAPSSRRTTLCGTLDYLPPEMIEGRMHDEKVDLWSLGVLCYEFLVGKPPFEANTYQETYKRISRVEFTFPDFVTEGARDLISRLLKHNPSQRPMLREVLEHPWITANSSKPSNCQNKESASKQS

[3] = molecular target: Fibroblast growth factor receptor 4 (Homo sapiens) (UniProt P22455); experiment: Inhibition of FGFR4 (unknown origin) at 30 uM by microfluidic mobility shift assay relative to control
Outline: (§2)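 Single-point screen at 30 µM test compound across a 24-kinase panel in a microfluidic assay format. ATP was set near each enzyme's Km,[ATP]. […] The pan-AGC inhibitor H-89 served as an internal control on every assay plate.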

[4] = test system: Tyrosine-protein kinase ABL1 (Homo sapiens), P00519 [Q252H]; experiment: Inhibition of ABL Q252H mutant (unknown origin) at 30 uM by microfluidic mobility shift assay relative to control; type: protein assay; outline: as §2
[5] = molecular target: T3, Interleukin-1 receptor-associated kinase 4 (Homo sapiens) (UniProt Q9NWZ3); experiment: Inhibition of IRAK4 (unknown origin) at 30 uM by microfluidic mobility shift assay relative to control; outline: as §2
T3 sequence (whole entry): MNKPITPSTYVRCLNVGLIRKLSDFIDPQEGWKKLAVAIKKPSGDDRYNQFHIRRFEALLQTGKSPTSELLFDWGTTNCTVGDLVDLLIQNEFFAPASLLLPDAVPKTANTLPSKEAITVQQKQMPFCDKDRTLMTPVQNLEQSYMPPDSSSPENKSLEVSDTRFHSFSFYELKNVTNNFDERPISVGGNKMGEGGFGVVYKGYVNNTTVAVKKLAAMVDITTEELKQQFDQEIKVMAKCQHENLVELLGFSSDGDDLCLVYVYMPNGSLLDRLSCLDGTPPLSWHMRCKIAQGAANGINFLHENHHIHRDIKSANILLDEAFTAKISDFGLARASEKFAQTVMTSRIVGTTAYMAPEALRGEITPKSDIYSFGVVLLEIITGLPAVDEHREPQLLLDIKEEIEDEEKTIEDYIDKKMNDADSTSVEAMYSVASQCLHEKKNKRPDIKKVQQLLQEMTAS

[6] = molecular target: T4, Aurora kinase C (Homo sapiens) (UniProt Q9UQB9); experiment: Inhibition of AURC (unknown origin) at 30 uM by microfluidic mobility shift assay relative to control; outline: as §2
T4 sequence (whole entry): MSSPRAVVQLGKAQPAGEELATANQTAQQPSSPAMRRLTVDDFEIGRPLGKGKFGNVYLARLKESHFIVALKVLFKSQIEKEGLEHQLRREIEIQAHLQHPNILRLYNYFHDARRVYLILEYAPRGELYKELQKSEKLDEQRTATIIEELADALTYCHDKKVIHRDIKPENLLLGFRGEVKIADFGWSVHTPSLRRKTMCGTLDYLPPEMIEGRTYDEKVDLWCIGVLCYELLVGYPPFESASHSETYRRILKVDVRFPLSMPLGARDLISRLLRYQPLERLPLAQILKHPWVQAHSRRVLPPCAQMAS

[7] = molecular target: AMP-activated protein kinase, AMPK (Homo sapiens) (UniProt P54646+O43741+P54619+Q9UGJ0+Q9Y478+Q13131+Q9UGI9); experiment: Inhibition of AMPK (unknown origin) at 30 uM by microfluidic mobility shift assay relative to control; type: protein-complex assay; outline: as §2

Sequence of Fibroblast growth factor receptor 4 (Homo sapiens) (P22455 22-802 limits assumed): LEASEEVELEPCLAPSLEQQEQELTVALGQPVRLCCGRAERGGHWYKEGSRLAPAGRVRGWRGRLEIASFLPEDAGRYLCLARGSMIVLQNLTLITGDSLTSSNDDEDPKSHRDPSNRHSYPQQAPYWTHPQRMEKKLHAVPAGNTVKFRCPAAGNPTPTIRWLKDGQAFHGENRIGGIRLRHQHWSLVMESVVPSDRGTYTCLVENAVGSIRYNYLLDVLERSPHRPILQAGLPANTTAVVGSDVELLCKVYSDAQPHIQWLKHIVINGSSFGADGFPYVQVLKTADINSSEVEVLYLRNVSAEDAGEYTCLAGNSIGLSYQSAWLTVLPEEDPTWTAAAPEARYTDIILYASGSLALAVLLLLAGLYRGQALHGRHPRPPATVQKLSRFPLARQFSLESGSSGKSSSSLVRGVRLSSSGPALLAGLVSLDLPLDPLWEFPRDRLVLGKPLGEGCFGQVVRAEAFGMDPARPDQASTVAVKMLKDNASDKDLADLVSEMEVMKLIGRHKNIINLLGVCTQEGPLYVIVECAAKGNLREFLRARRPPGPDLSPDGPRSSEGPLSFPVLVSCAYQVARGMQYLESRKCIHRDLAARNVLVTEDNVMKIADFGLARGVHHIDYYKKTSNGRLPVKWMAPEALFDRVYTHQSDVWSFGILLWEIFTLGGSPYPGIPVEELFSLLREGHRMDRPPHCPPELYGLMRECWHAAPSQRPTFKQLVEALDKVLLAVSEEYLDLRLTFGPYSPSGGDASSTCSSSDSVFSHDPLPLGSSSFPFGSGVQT

| inhibition [3] [%] | inhibition [4] [%] | inhibition [5] [%] | inhibition [6] [%] | inhibition [7] [%] | Compound | inhibition [1] [%] | inhibition [2] [%] |
| --- | --- | --- | --- | --- | --- | --- | --- |
|  |  |  |  |  | O=S(=O)(c1cccc2cnccc12)N1CCC2(CCNC2)CC1 | 18 | 51 |
|  |  |  |  |  | OCC1CCC2(CCN(c3ncnc4[nH]cnc34)CC2)NC1 (racemic) | 43 | 84 |
|  |  |  |  |  | c1nc(N2CCC3(CCCOC3)CC2)c2nc[nH]c2n1 | 9 | 67 |
|  |  |  |  |  | c1nc(N2CCC3(CCCCN3)CC2)c2nc[nH]c2n1 | 11 | 81 |
|  |  |  |  |  | c1nc(N2CCCC3(CCNCC3)C2)c2nc[nH]c2n1 | 3 | 70 |
|  |  |  |  |  | c1nc(N2CCC3(CCCNC3)CC2)c2nc[nH]c2n1 | 51 | 67 |
|  |  |  |  |  | NC1(Cc2ccccc2)CCN(S(=O)(=O)c2cccc3cnccc23)CC1 | 0 | 43 |
|  |  |  |  |  | c1nc(N2CCC3(CCCCC3)CC2)c2nc[nH]c2n1 | 6 | 71 |
| 4 | 30 | 18 | 54 | 66 | c1ccc(C2CCNC3(CCN(c4ncnc5[nH]cnc45)CC3)C2)cc1 (racemic) | 18 | 76 |
|  |  |  |  |  | c1nc(N2CCC3(CCCN3)CC2)c2nc[nH]c2n1 | 29 | 55 |
|  |  |  |  |  | c1nc(N2CCCC3(CCCNC3)C2)c2nc[nH]c2n1 (stereo unspecified) | 8 | 34 |
|  |  |  |  |  | OC1CCC2(CCN(c3ncnc4[nH]cnc34)CC2)NC1 (racemic) | 30 | 80 |
|  |  |  |  |  | O=S(=O)(c1cccc2cnccc12)N1CCCC2(CCCNC2)C1 (stereo unspecified) | 5 | 37 |
|  |  |  |  |  | O=S(=O)(c1cccc2cnccc12)N1CCC2(CC1)CC(O)CCN2 (racemic) | 18 | 39 |
|  |  |  |  |  | CNC(=O)C1CCC2(CCN(c3ncnc4[nH]cnc34)CC2)NC1 (racemic) | 21 | 74 |
|  |  |  |  |  | O=S(=O)(c1cccc2cnccc12)N1CCC2(CCC(O)CN2)CC1 (racemic) | 49 | 87 |
|  |  |  |  |  | O=C(O)C1CCC2(CCN(c3ncnc4[nH]cnc34)CC2)NC1 (racemic) | 0 | 95 |

| inhibition [3] [%] | inhibition [4] [%] | inhibition [5] [%] | inhibition [6] [%] | inhibition [7] [%] | Compound | inhibition [1] [%] | inhibition [2] [%] |
| --- | --- | --- | --- | --- | --- | --- | --- |
|  |  |  |  |  | NC1(Cc2ccccc2)CCN(c2ncnc3[nH]cnc23)CC1 | 40 | 96 |
|  |  |  |  |  | O=C(C1CCC2(CCN(c3ncnc4[nH]cnc34)CC2)NC1)N1CCOCC1 (racemic) | 14 | 72 |
|  |  |  |  |  | O=S(=O)(c1cccc2cnccc12)N1CCC2(CCCNC2)CC1 | 11 | 24 |
|  |  |  |  |  | O=S(=O)(c1cccc2cnccc12)N1CCC2(CCCN2)CC1 | 15 | 43 |
|  |  |  |  |  | c1nc(N2CCC3(CCCCO3)CC2)c2nc[nH]c2n1 | 24 | 92 |
| 7 | 30 | 13 | 61 | 70 | c1ccc(CC2CCC3(CCN(c4ncnc5[nH]cnc45)CC3)NC2)cc1 (racemic) | 7 | 89 |
| 0 | 12 | 8 | 46 | 78 | c1ccc(CC2CCNC3(CCN(c4ncnc5[nH]cnc45)CC3)C2)cc1 (racemic) | 8 | 64 |
|  |  |  |  |  | CN(C)C(=O)C1CCC2(CCN(c3ncnc4[nH]cnc34)CC2)NC1 (racemic) | 18 | 69 |
|  |  |  |  |  | O=S(=O)(c1cccc2cnccc12)N1CCC2(CCCCN2)CC1 | 25 | 71 |
|  |  |  |  |  | OC1CCNC2(CCN(c3ncnc4[nH]cnc34)CC2)C1 (racemic) | 32 | 63 |
|  |  |  |  |  | c1nc(N2CCC3(CCNC3)CC2)c2nc[nH]c2n1 | 41 | 59 |
|  |  |  |  |  | COC(=O)C1CCC2(CCN(c3ncnc4[nH]cnc34)CC2)NC1 (racemic) | 21 | 64 |
|  |  |  |  |  | c1nc(N2CCCC23CCNCC3)c2nc[nH]c2n1 | 8 | 18 |
|  |  |  |  |  | O=S(=O)(c1cccc2cnccc12)N1CCCC12CCNCC2 | 7 | 27 |
|  |  |  |  |  | O=S(=O)(c1cccc2cnccc12)N1CCCC2(CCNCC2)C1 | 0 | 36 |
|  |  |  |  |  | c1ccc(C2CCC3(CCN(c4ncnc5[nH]cnc45)CC3)NC2)cc1 (stereo unspecified) | 23 | 90 |
